From ChEMBL document CHEMBL1149660, “Identification and characterization of novel sodium/potassium-ATPase inhibitors by virtual screening of a compound database” (Bioorg Med Chem, 2007)
The source made the active and inactive calls. The calls are words filed in the database; no cut-off is given here.

Assays:
[1] = (§1) Inhibition of Na/K-ATPase in porcine cerebral cortex; format: tissue-based, Sus scrofa
Outline: (§2)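 Coupled pyruvate kinase/lactate dehydrogenase assay using lyophilized porcine cerebral cortex Na/K-ATPase. The enzyme was preincubated at 37 °C for at least 30 min (or overnight at room temperature first, in some cases) with 10–14 inhibitor concentrations. Reactions were started with 5 mM ATP. NADH oxidation was followed at 340 nm for 5 min. IC50 came from the inhibition curves; relative potency is the IC50 divided by ouabain's IC50.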

Sus scrofa [2] = organism: Sus scrofa; assay: Inhibition of Na/K-ATPase in porcine cerebral cortex relative to ouabain; format: tissue-based; outline: as §2
Sus scrofa [3] = organism: Sus scrofa; assay: as §1; format: tissue-based; outline: as §2

Row | SMILES | IC50 [1] [nM] | Activity (Sus scrofa [2]) | Activity (Sus scrofa [3])
1 | C[C@]12CC[C@H]3[C@@H](CC[C@]4(O)C[C@@H](O)CC[C@]34/C=N/C34CC5CC(CC(C5)C3)C4)[C@@]1(O)CC[C@@H]2C1=CC(=O)OC1 | 313 | 0.668 | 
2 | CC1OC(O[C@H]2CC[C@]3(/C=N/CCc4ccc(O)cc4)[C@H]4CC[C@]5(C)[C@@H](C6=CC(=O)OC6)CC[C@]5(O)[C@@H]4CC[C@]3(O)C2)CC(O)C1O (some centres not stated) | 2640 | 4.92 | 
3 | C[C@]12CC[C@@H](O)C[C@@H]1[C@@H](O)C[C@H]1[C@H]2CC[C@]2(C)[C@@H]([C@@]3(C)CO3)CC[C@]12C |  |  | inactive
4 | C[C@]12CC[C@H]3[C@@H](CC[C@]4(O)C[C@@H](OC(=O)c5cccnc5)CC[C@]34C=O)[C@@]1(O)CC[C@@H]2C1=CC(=O)OC1 | 443 | 0.944 | 
5 | C[C@H]1O[C@@H](O[C@H]2CC[C@]3(C=O)[C@H]4CC[C@]5(C)[C@@H](C6=CC(=O)OC6)CC[C@]5(O)[C@@H]4CC[C@]3(O)C2)C[C@H](O)[C@@H]1O[C@@H]1OC[C@@H](O)[C@H](O)[C@H]1O | 160 | 0.341 | 
6 | C[C@]12CC[C@H]3[C@@H](CC[C@]4(O)C[C@@H](O)CC[C@]34/C=N/Nc3ccccc3)[C@@]1(O)CC[C@@H]2C1=CC(=O)OC1 | 4230 | 7.89 | 
7 | C[C@@H]1C[C@@H]2O[C@]3(C[C@@]4(C)[C@@H]5[C@@H](O)C[C@H]6C(C)(C)[C@@H](O[C@H]7OC[C@H](O)[C@@H](O)[C@@H]7O)CC[C@@]67C[C@@]57CC[C@]4(C)[C@@H]13)O[C@@H]2C(C)(C)O |  |  | inactive
8 | CO[C@H]1[C@H](O)[C@H](O[C@H]2CC[C@@]3(C=O)[C@@H](CC[C@@H]4[C@H]3CC[C@]3(C)[C@@H](c5ccc(=O)oc5)CC[C@]43O)C2)O[C@@H](C)[C@@H]1O | 55.6 | 0.118 | 
9 | C[C@H]1O[C@@H](O[C@H]2CC[C@]3(C=O)[C@H]4CC[C@]5(C)[C@@H](C6=CC(=O)OC6)CC[C@]5(O)[C@@H]4CC[C@]3(O)C2)C[C@H]2OC(C)(C)O[C@@H]12 | 14.6 | 0.031 | 
10 | CC(C)(O)[C@H]1CC[C@@](C)([C@H]2[C@@H](O)C[C@@]3(C)[C@@H]4C[C@H](O)C5C(C)(C)[C@@H](O[C@@H]6O[C@H](CO)[C@@H](O)[C@H](O)[C@H]6O)CC[C@@]56C[C@@]46CC[C@]23C)O1 (some centres not stated) |  |  | inactive
11 | CC(=O)OCC(=O)[C@@]1(OC(C)=O)CC[C@H]2[C@@H]3CC[C@H]4C[C@H](OC(C)=O)CC[C@]4(C)[C@H]3CC[C@@]21C |  |  | inactive
12 | C[C@H]1CCC([C@@H](C)[C@H]2CC[C@@H]3[C@@H]2CC[C@H]2[C@H]3CC(=O)[C@H]3C[C@@H](O)CC[C@@]32C)=NC1 | 143000 | 305 | 
13 | C[C@H]1O[C@@H](O[C@H]2CC[C@]3(C=O)[C@H]4CC[C@]5(C)[C@@H](C6=COC(=O)C6)CC[C@]5(O)[C@@H]4CC[C@]3(O)C2)C[C@@H]2OC3(CCCCC3)O[C@@H]21 | 409 | 0.872 | 
